Data set [1] deals with RAW264.7. Description: Modulation of M1 polarization in mouse RAW264.7 cells assessed as change in Mcp1 mRNA expression at 300 nM measured after 24 hrs by qRT-PCR analysis relative to control. In kind it is functional, cell-based. The conditions noted are these: RAW264.7, 24 h, read-out: FC. The method in brief:
(§1)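 RAW264.7 cells (DMEM, 10% FBS) exposed 24 h to 300 nM compound alone; LPS 50 ng/ml as positive control. Mcp1 mRNA by qRT-PCR; fold change = dosed group level / control group level.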
In general terms: Real-time PCR tracks product formation cycle by cycle.

For data set [2], the system named is RAW264.7. Description: Modulation of M2 polarization in mouse RAW264.7 cells assessed as change in Arg1 mRNA expression at 300 nM measured after 24 hrs by qRT-PCR analysis relative to control. In kind it is functional. The method in brief:
(§2)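 RAW264.7 cells (DMEM, 10% FBS) given 300 nM compound for 24 h; IL-4 20 ng/ml as positive control. Arg1 mRNA measured by qRT-PCR; fold change = expression in dosed group / expression in untreated control.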

Data set [3] concerns RAW264.7. Description: Modulation of M2 polarization in mouse RAW264.7 cells assessed as up regulation of Arg1 mRNA expression at 300 nM measured after 24 hrs by qRT-PCR analysis. In kind it is functional, cell-based. The method in brief:
as §2

Data set [4] concerns RAW264.7. Description: Modulation of M1 polarization in mouse RAW264.7 cells assessed as up regulation of Mcp1 mRNA expression at 300 nM measured after 24 hrs by qRT-PCR analysis. The conditions noted are these: raw264.7, 24 h, 0.3 µM. In kind it is cell-based. The method in brief:
as §1

SMILES strings stand for the structures. Active and inactive are the calls of the source. The rule behind the calls is not given here.

As for `Cl.Cn1ncc(Cl)c1-c1ccc(C(=O)N[C@@H]2CNCC[C@H]2c2ccc(F)c(F)c2)cc1`, the fold induction at 0.3 µM in data set [1] worked out at 1.5. Besides, the “fold change (FC)” value in data set [2] is given as 1.97. The matching figures for `Cl.O=C(N[C@@H]1CNCC[C@H]1c1cccc(F)c1)c1ccc(F)cc1`: 1.64 and 0.91. The matching figures for `Cl.Cn1ncc(Cl)c1-c1ccc(C(=O)N[C@@H]2CNCC[C@H]2c2ccc(Cl)c(C(F)(F)F)c2)cc1`: 5.08 and 2.82.

Regarding `Cn1nccc1C(=O)N1C[C@@H](c2cc(F)cc(F)c2)[C@@H]2[C@H]1C1CCN2CC1`, the fold induction at 0.3 µM in data set [1] turned out to be 1.95. Further, the “fold change (FC)” value in data set [2] was 2.22. The matching figures for `Cc1cc(C(=O)N[C@@H]2CNCC[C@H]2c2cccc(F)c2)ccc1-c1c(Cl)cnn1C.Cl`: 2.44 and 8.35. The matching figures for `CCN(CC)C(=O)c1ccc(-c2ccnn2C)cc1F`: 1.97 and 1.96.

`Cc1ccc(S(=O)(=O)N2CCN(c3nc4ccccc4nc3S(=O)(=O)c3ccc(F)cc3)CC2)cc1`: the result in data set [3] was Active. `O=C(NCCN1CCC(c2ccccc2)CC1)c1ccc(-c2cc[nH]n2)cc1`: the fold induction at 0.3 µM in data set [1] worked out at 2.14. Moreover, the “fold change (FC)” value in data set [2] worked out at 3.92.

As for `Cl.Cn1nccc1C(=O)N[C@@H]1CNCC[C@H]1c1cccc(F)c1`, the fold induction at 0.3 µM in data set [1] was 2.05. Besides, the “fold change (FC)” value in data set [2] is 1.62.

For the compound `Cl.Cn1ncc(Cl)c1-c1ccc(C(=O)N[C@@H]2CNCC[C@H]2c2ccc(F)c(F)c2)cc1Cl`, the fold induction at 0.3 µM in data set [1] turned out to be 1.16. Further, the “fold change (FC)” value in data set [2] was 1.72. The matching figures for `O=C(NCC(c1ccccc1F)N1CCCC1)c1ccc(-c2cc[nH]n2)cc1` (stereo unspecified): 1.34 and 1.09.

With `COc1ccc(NC(=O)c2ccc(-c3ccnn3C)cc2F)cc1`, the fold induction at 0.3 µM in data set [1] is 2.16. In addition, the “fold change (FC)” value in data set [2] was determined as 3.86. The matching figures for `CC(=O)N[C@@H]1Cc2ccccc2[C@H]1NC(=O)c1cn[nH]c1-c1cccc(F)c1`: 2.14 and 0.8. The matching figures for `Cl.Cn1ncc(Cl)c1-c1ccc(C(=O)N[C@@H]2CNCC[C@H]2c2ccc(F)c(F)c2)cn1`: 1.01 and 0.27. With `COc1cccc(-c2noc(-c3nn(-c4ccc(Cl)cc4)c4ccccc34)n2)c1`, the result in data set [3] was Active. Turning to `CN(CC1Cc2ccccc2CN1C)C(=O)c1ccc(-c2ccn[nH]2)cc1` (stereo unspecified), the fold induction at 0.3 µM in data set [1] came to 1.14. Besides, the “fold change (FC)” value in data set [2] was 2.35. The matching figures for `Cc1cc(-c2ccnn2C)cnc1C(=O)N[C@@H]1CNCC[C@H]1c1ccc(Cl)c(C(F)(F)F)c1.Cl`: 1.37 and 0.4. The matching figures for `Cl.O=C(N[C@@H]1CNCC[C@H]1c1cccc(F)c1)c1ccccc1F`: 1.72 and 1.01. As to `Cl.Cn1nccc1-c1ccc(C(=O)N[C@@H]2CNCC[C@H]2c2cccc(F)c2)c(F)c1`, the outcome in data set [3] was Active. Also, in data set [4], the Activity result is listed as “Non-Toxic”. Moreover, in data set [1], the fold induction at 0.3 µM is 1.54. In addition, the “fold change (FC)” value in data set [2] was 10.05.

Take `CCNC(=O)c1ccc(-c2ccnn2C)cc1F`: the fold induction at 0.3 µM in data set [1] was found to be 1.83. Also, the “fold change (FC)” value in data set [2] is reported as 2.31. The matching figures for `COc1ccccc1C(=O)N[C@@H]1CNCC[C@H]1c1cccc(F)c1.Cl`: 1.42 and 1.32. The matching figures for `Cl.Cn1nccc1-c1ccc(C(=O)N[C@H]2CNCC[C@@H]2c2cccc(F)c2)c(F)c1`: 1.76 and 0.31. As for `O=C(NCCN1CCCC(c2ccccc2)C1)c1ccc(-c2ccn[nH]2)cc1` (stereo unspecified), in data set [1], the fold induction at 0.3 µM was 1.52. Moreover, the “fold change (FC)” value in data set [2] is 1.48. The matching figures for `Cc1cc(-c2ccnn2C)cnc1C(=O)N[C@@H]1CNCC[C@H]1c1cccc(F)c1.Cl`: 1.99 and 0.95. As for `Cl.Cn1nccc1-c1ccc(C(=O)N[C@@H]2CNCC[C@H]2c2ccc(F)c(F)c2)cn1`, the fold induction at 0.3 µM in data set [1] was determined as 1.23. Besides, in data set [2], the “fold change (FC)” value is recorded as 0.85. Consider `Cc1ccc(C(=O)N[C@@H]2CNCC[C@H]2c2cccc(F)c2)s1.Cl`, for which the fold induction at 0.3 µM in data set [1] came to 1.54. Moreover, the “fold change (FC)” value in data set [2] turned out to be 1.44. The matching figures for `Cl.Cn1ncc(Cl)c1-c1ccc(C(=O)N[C@@H]2CNCC[C@H]2c2ccc(Cl)c(C(F)(F)F)c2)c(F)c1`: 3.54 and 10.33. Take `Cc1ccc([C@@H]2CN(C(=O)c3ccc(-c4ccn[nH]4)cc3)C[C@H]2N(C)C)cc1`: the fold induction at 0.3 µM in data set [1] was determined as 1.24. The “fold change (FC)” value in data set [2] came out at 4.85.

Regarding `Cn1nccc1C(=O)N1CC(c2cc(F)cc(F)c2)C2[C@H]1C1CCN2CC1` (single isomer, unassigned), in data set [1], the fold induction at 0.3 µM stood at 1.4. For the same compound, in data set [2], the “fold change (FC)” value came to 1.16. `Cl.Cn1ncc(Br)c1-c1ccc(C(=O)N[C@@H]2CNCC[C@H]2c2cccc(F)c2)nc1`: in data set [1], the fold induction at 0.3 µM is 1.14. The “fold change (FC)” value in data set [2] is 0.78. The matching figures for `Cc1cc(C(=O)N[C@@H]2CNCC[C@H]2c2ccc(Cl)c(C(F)(F)F)c2)ccc1-c1c(Cl)cnn1C.Cl`: 4.85 and 1.82.

Consider `COc1ccc(S(=O)(=O)Nc2ccc(OC)c(-c3ccc(O)cc3)c2)cc1`, for which, in data set [3], the outcome was Active. Regarding `Cl.Cn1nccc1-c1ccc(C(=O)N[C@@H]2CNCC[C@H]2c2ccc(Cl)c(C(F)(F)F)c2)cc1Cl`, the fold induction at 0.3 µM in data set [1] turned out to be 1.49. Further, in data set [2], the “fold change (FC)” value turned out to be 5.08. With `Cl.Cn1nccc1-c1ccc(C(=O)N[C@@H]2CNCC[C@H]2c2ccc(F)c(F)c2)c(F)c1`, the fold induction at 0.3 µM in data set [1] is 0.39. The “fold change (FC)” value in data set [2] is reported as 3.99. As to `O=C(Nc1n[nH]c(=O)c2ccccc12)c1cccc(C(=O)N2CCN(C(=O)C3CC3)CC2)c1`, the outcome in data set [3] was Active. `Cn1ncc(Br)c1-c1ccc(C(=O)N[C@@H]2CNCC[C@H]2c2ccc(F)c(F)c2)cc1.O=C(O)C(O)C(O)C(=O)O`: the fold induction at 0.3 µM in data set [1] came to 1.77. For the same compound, the “fold change (FC)” value in data set [2] came out at 2.27. In the case of `CC(C)C[C@H](NC(=O)[C@H](Cc1ccccc1)NC(=O)C[C@H](NC(=O)c1ccc2ccccc2c1)c1ccccc1)C(=O)[C@]1(C)CO1`, in data set [3], the result was Active.

Take `Cl.Cn1ncc(Br)c1-c1ccc(C(=O)N[C@@H]2CNCC[C@H]2c2cccc(F)c2)cc1Cl`: the fold induction at 0.3 µM in data set [1] turned out to be 2.05. In data set [2], the “fold change (FC)” value was found to be 10.12. The matching figures for `Cc1cc(C(=O)N[C@@H]2CNCC[C@H]2c2cccc(F)c2)ccc1-c1c(Br)cnn1C.Cl`: 1.89 and 6.54.

For `Cl.Cn1ncc(Br)c1-c1ccc(C(=O)N[C@@H]2CNCC[C@H]2c2ccc(F)c(F)c2)cn1`, the fold induction at 0.3 µM in data set [1] stood at 1.32. Also, the “fold change (FC)” value in data set [2] stood at 0.56. The matching figures for `Cc1ccc(C(=O)N[C@@H]2CNCC[C@H]2c2cccc(F)c2)o1.Cl`: 1.89 and 1.76. The matching figures for `Cn1nccc1-c1ccc(C(=O)N[C@@H]2CNCC[C@H]2c2ccc(F)c(F)c2)cc1.O=C(O)C(O)C(O)C(=O)O`: 0.9 and 3.42. As for `Cc1cc(-c2c(Br)cnn2C)cnc1C(=O)N[C@@H]1CNCC[C@H]1c1cccc(F)c1.Cl`, the fold induction at 0.3 µM in data set [1] was determined as 1.63. In data set [2], the “fold change (FC)” value was found to be 0.71. The matching figures for `O=C1NCCN(C(=O)c2ccc(-c3cc[nH]n3)cc2)C1Cc1ccccc1` (stereo unspecified): 1.53 and 1.33. Regarding `Cn1nccc1-c1ccc(C(=O)Nc2ccc(F)cc2)c(F)c1`, the fold induction at 0.3 µM in data set [1] came out at 2.01. For the same compound, in data set [2], the “fold change (FC)” value is 1.63. For `Cl.Cn1nccc1-c1ccc(C(=O)N[C@H]2CCCNC2)c(F)c1`, the fold induction at 0.3 µM in data set [1] came to 2.26. The “fold change (FC)” value in data set [2] is listed as 2.11.

Turning to `O=C(NCCN1CCC(c2ccccc2)C1)c1ccc(-c2cc[nH]n2)cc1` (stereo unspecified), the fold induction at 0.3 µM in data set [1] was found to be 1.86. In addition, the “fold change (FC)” value in data set [2] worked out at 2.22.

The record behind these values is ChEMBL document CHEMBL4339193, “Phenotypic Screening-Based Identification of 3,4-Disubstituted Piperidine Derivatives as Macrophage M2 Polarization Modulators: An Opportunity for Treating Multiple Sclerosis” (J Med Chem, 2019).
